Laboratory results published in ChEMBL document CHEMBL1157252, “Antibacterial galloylated alkylphloroglucinol glucosides from myrtle (Myrtus communis)” (2006).
≈ marks a conversion by molar mass, not a printed value. Calls of active or inactive are those of the source. No cut-off for these calls is given here.

Legend:
Staphylococcus aureus [1] = assay: Antibacterial activity against epidemic methicillin-resistant Staphylococcus aureus 15 expressing MecA after 18 hrs by microtiter plate method; format: functional
Procedure, shortened: (§1)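 Broth microdilution MIC. Strains were grown on nutrient agar for 24 h at 37 °C. Inoculum was made to the 0.5 McFarland standard in normal saline and diluted to a final 5 × 10^5 cfu/mL. Plates were incubated for 18 h at 37 °C. MIC was taken as the lowest concentration with no observed growth, determined in duplicate.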

Staphylococcus aureus [2] = assay: Antibacterial activity against multidrug-resistant Staphylococcus aureus SA-1199B overexpressing NorA efflux transporter after 18 hrs by microtiter plate method; format: functional; procedure, shortened: as §1
Staphylococcus aureus [3] = assay: Antibacterial activity against Staphylococcus aureus RN4220 expressing MsrA efflux transporter after 18 hrs by microtiter plate method; format: functional; settings: for MIC: RN4220, 18 h; procedure, shortened: as §1
Staphylococcus aureus [4] = assay: Antibacterial activity against methicillin-resistant Staphylococcus aureus XU212 expressing TetK efflux pump and MecA after 18 hrs by microtiter plate method; format: functional; procedure, shortened: as §1
Staphylococcus aureus [5] = assay: Antibacterial activity against methicillin-susceptible Staphylococcus aureus ATCC 25923 after 18 hrs by microtiter plate method; format: functional; settings: for MIC: ATCC 25923, 18 h; procedure, shortened: as §1
Staphylococcus aureus [6] = assay: Antibacterial activity against multidrug-resistant Staphylococcus aureus SA-1199B overexpressing NorA efflux transporter at 256 ug/mL after 18 hrs by microtiter plate method; format: functional, organism-based
Staphylococcus aureus [7] = assay: Antibacterial activity against Staphylococcus aureus RN4220 expressing MsrA efflux transporter at 256 ug/mL after 18 hrs by microtiter plate method; format: functional, organism-based
Procedure, shortened: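 Strain pre-grown on nutrient agar for 24 h at 37 °C. Inoculum matched to the 0.5 McFarland standard in normal saline and diluted to a final 5 × 10^5 cfu/mL in microtiter wells. Plates incubated 18 h at 37 °C. MIC taken as the lowest concentration with no bacterial growth, determined in duplicate.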

Staphylococcus aureus [8] = assay: Antibacterial activity against epidemic methicillin-resistant Staphylococcus aureus 15 expressing MecA at 256 ug/mL after 18 hrs by microtiter plate method; format: functional, organism-based
Staphylococcus aureus [9] = assay: Antibacterial activity against methicillin-resistant Staphylococcus aureus XU212 expressing TetK efflux pump and MecA at 256 ug/mL after 18 hrs by microtiter plate method; format: functional, organism-based

`CCn1cc(C(=O)O)c(=O)c2cc(F)c(N3CCNCC3)cc21` [NORFLOXACIN] gave an MIC (Staphylococcus aureus [1]) of 0.5 µg/mL (≈ 1.57 µM), an MIC (Staphylococcus aureus [2]) of 32 µg/mL (≈ 100 µM) and an MIC (Staphylococcus aureus [3]) of 2 µg/mL (≈ 6.26 µM). The MIC (Staphylococcus aureus [4]) was 4 µg/mL (≈ 12.5 µM) and the MIC (Staphylococcus aureus [5]) was 1 µg/mL (≈ 3.13 µM).

With `CC1(C)C=C2C(=O)C(C)(C)C(=O)C(C)(C)C2(O)OO1` (stereo not drawn) the Activity (Staphylococcus aureus [1]) was “inactive”, the Activity (Staphylococcus aureus [2]) was “inactive” and the Activity (Staphylococcus aureus [3]) was “inactive”. For the same compound, the Activity (Staphylococcus aureus [4]) was “inactive” and the Activity (Staphylococcus aureus [5]) was “inactive”.

In the case of `CC(C)C[C@]1(O)C(=O)C(C)(C)C(=O)C(C)(C)[C@@H]1O[C@@H]1O[C@H](COC(=O)c2cc(O)c(O)c(O)c2)[C@@H](O)[C@H](O)[C@H]1O` [GALLOMYRTUCOMMULONE A], the MIC (Staphylococcus aureus [1]) is reported as 128 µg/mL (≈ 224 µM), the MIC (Staphylococcus aureus [2]) is reported as 256 µg/mL (≈ 449 µM) and the MIC (Staphylococcus aureus [3]) is reported as 128 µg/mL (≈ 224 µM). It also gave an MIC (Staphylococcus aureus [4]) of 256 µg/mL (≈ 449 µM) and an MIC (Staphylococcus aureus [5]) of 128 µg/mL (≈ 224 µM).

In the case of `CC(C)=C[C@]1(O)C(=O)C(C)(C)C(=O)C(C)(C)[C@@H]1O[C@@H]1O[C@H](COC(=O)c2cc(O)c(O)c(O)c2)[C@@H](O)[C@H](O)[C@H]1O`, the Activity (Staphylococcus aureus [6]) is reported as “inactive”, the Activity (Staphylococcus aureus [7]) is reported as “inactive” and the Activity (Staphylococcus aureus [8]) is reported as “inactive”. The Activity (Staphylococcus aureus [9]) was “inactive”.

For `CC(C)=C[C@@]1(O)C(=O)C(C)(C)C(=O)C(C)(C)[C@@H]1O[C@@H]1O[C@H](COC(=O)c2cc(O)c(O)c(O)c2)[C@@H](O)[C@H](O)[C@H]1O`, the Activity (Staphylococcus aureus [6]) was “inactive”, the Activity (Staphylococcus aureus [7]) was “inactive” and the Activity (Staphylococcus aureus [8]) was “inactive”. The Activity (Staphylococcus aureus [9]) was “inactive”.

`CC(C)CC1(O)C(=O)C(C)(C)C(O[C@@H]2O[C@H](COC(=O)c3cc(O)c(O)c(O)c3)[C@@H](O)[C@H](O)[C@H]2O)C(C)(C)C1=O` (stereo partly drawn) [GALLOMYRTUCOMMULONE B] was tested, and the MIC (Staphylococcus aureus [1]) was 128 µg/mL (≈ 224 µM), the MIC (Staphylococcus aureus [2]) was 128 µg/mL (≈ 224 µM) and the MIC (Staphylococcus aureus [3]) was 128 µg/mL (≈ 224 µM). The MIC (Staphylococcus aureus [4]) was 128 µg/mL (≈ 224 µM) and the MIC (Staphylococcus aureus [5]) was 64 µg/mL (≈ 112 µM).
